Source: PubChem BioAssay
Compounds with a hit are over-represented: about 2% of the library has one in this group of screens.
TRPML3 agonist – human TRPML3 channel agonists, primary screen, cell-based, HEK293 TRPML3-YFP, Fluo-8 calcium fluorescence, 3 µM. activation, % at 3 µM. 100% = the carbachol control signal. actives 0.29% (n = 220,000). AID 1448, 2008. Mucolipin-3 (Homo sapiens), Q8TDD5;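 active = activation above its plate's cutoff, the mean activation of the plate's test wells plus 3 SD, cut at about 12% in these data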;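 also: 0% = DMSO only wells and 100% = carbachol wells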
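Test system: TRPML3-YFP stable HEK293 cells. Doses: single point at 3 µM. Incubation: dye loading 1 h 37 °C then 30 min ambient, 125 s read. Signal: Fluo-8 calcium dye fluorescence, ex 470-495, em 515-575 nm. Measure: percent activation from peak-to-basal fluorescence ratio, scaled between DMSO and carbachol.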
TRPN1 ag – zebrafish TRPN1 channel agonists, primary screen, cell-based, HEK293, calcium fluorescence; transient receptor potential cation channel N1 (TRPN1/NompC), Danio rerio; HEK293 zebrafish TRPN1-YFP, Fluo-8 calcium fluorescence; 100% = response to 87 µM carbachol; activation, % at 3 µM; actives 0.18% (n = 220,000); AID 1424, 2008;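 active = activation above its plate's cutoff, the mean activation of test wells on that plate plus 3 SD, cut at about 19% in these data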;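 also: 0% = DMSO alone and 100% = 87 µM carbachol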
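Material – zebrafish TRPN1-YFP in HEK293 cells · Doses – 3 µM single point · Schedule – dye 1 h 37 °C plus 30 min RT · Signal – Fluo-8 calcium fluorescence, excitation 470-495 nm, emission 515-575 nm · Read-out – % activation versus carbachol response · Control set – carbachol high, DMSO low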
GPR7 antag – GPR7 receptor antagonists, primary screen, cell-based, fluorescence, single concentration; AID 1861, 2009; GPR7-expressing cells, fluorescence antagonist assay; inhibition, % at 4.4 µM; actives 1.1% (n = 290,000); in the data active = inhibition above about 16%, passing the limit was not always enough;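 also: cells stimulated with the agonist NPW; 0% = agonist with vehicle and 100% = vehicle without agonist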
Target sequence (P48145 whole entry, looked up): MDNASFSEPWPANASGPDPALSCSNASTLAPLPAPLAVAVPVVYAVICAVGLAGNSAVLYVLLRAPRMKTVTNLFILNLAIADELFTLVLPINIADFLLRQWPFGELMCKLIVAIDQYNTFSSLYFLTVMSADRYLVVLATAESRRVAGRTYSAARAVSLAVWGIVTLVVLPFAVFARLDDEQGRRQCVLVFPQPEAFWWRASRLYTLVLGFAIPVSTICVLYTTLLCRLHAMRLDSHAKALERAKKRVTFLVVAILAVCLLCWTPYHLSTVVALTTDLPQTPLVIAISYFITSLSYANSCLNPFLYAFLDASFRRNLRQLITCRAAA
CRFBP-R2 block – antagonists of CRF-BP/CRF-R2 complex, primary screen, cell-based, HEK293, calcium dye fluorescence, uHTS; actives 0.59% (n = 350,000); CRF-induced calcium fluorescence; inhibition, % at 11.8 µM; AID 588475, 2011;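 active = inhibition of the ligand-induced calcium signal above about 50% at the single tested concentration, limit read from the data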
CRFR2-BP ag – agonists of CRF-BP/CRF-R2 complex, primary screen, cell-based, HEK293, calcium dye fluorescence, uHTS; CRF-binding protein / CRF receptor 2 complex (human); calcium dye fluorescence (FLIPR); percent of saturating CRF peptide response; activation, % at 13.2 µM; actives 0.46% (n = 350,000); AID 588473, 2011;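 active = activation of at least 50%, plus an integration ratio under a set limit after plate pattern correction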;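 also: plate controls were neutral control wells without compound for no effect and CRF at EC100 for full effect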
GPR7 antag conf – GPR7 receptor antagonists, confirmation, cell-based, fluorescence, single concentration | shares compounds with GPR7 antag | GPR7-expressing cells, calcium fluorescence antagonist mode | inhibition, % at 4.4 µM | actives 52% (n = 2,400) | AID 1952, 2009; in the data active = inhibition above about 24%;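 also: stimulated with the GPR7 agonist NPW; 0% = agonist plus vehicle and 100% = vehicle alone without agonist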
MCHR1 antag – MCHR1 antagonists in cells, counter-screen for GPR7 antagonist project, cell-based, fluorescence, human; actives 62% (n = 2,400); shares compounds with GPR7 antag; inhibition, % at 4.4 µM; AID 2148, 2009; MCHR1-expressing cells, fluorescence antagonist assay; in the data active = inhibition above about 22%;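 also: 0% = vehicle with agonist and 100% = vehicle without agonist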
The depositor's hits bear a star; · = no result shown.

SMILES	TRPML3 agonist	TRPN1 ag	GPR7 antag	CRFBP-R2 block	CRFR2-BP ag	GPR7 antag conf	MCHR1 antag
Cc1cc(Br)ccc1SCC(=O)NNC(=O)c1ccco1	·	·	·	6.2	0.4	·	·
Cc1ccc(S(=O)(=O)N(C)CC(=O)NCC(c2ccco2)N(C)C)cc1 (configuration not stated)	·	·	·	-4.8	0.4	·	·
Cc1ccc(Cn2c(C(C)Nc3nc(-c4ccc(Cl)c([N+](=O)[O-])c4)cs3)nc3cc(C(F)(F)F)ccc32)cc1 (configuration not stated)	·	·	·	3.2	-0.2	·	·
CCCC(CCC)C(=O)Nc1ccc2c(c1)N(C(=O)CCN1CCN(C)CC1)c1ccccc1CC2	1.3	3.5	27.6*	-18.1	14.7	28.3*	17.9
CC(=O)c1c(N2CCN(Cc3ccccc3)CC2)nc(=S)n(Cc2ccccc2)c1C	0.9	0.4	0.2	4.7	2.4	·	·
CS(=O)(=O)c1ccc2nc(NC(=O)Nc3ccccc3F)sc2c1	·	·	59.2*	27.4	4.3	36.1*	16.0
Cc1cc(OCC(=O)Nc2ccncc2)cc(C)c1Cl	·	·	28.8*	-0.4	-0.6	36.4*	59.9*
CC(C)C(NC(=O)c1ccccc1)C(=O)NCc1ccccn1 (configuration not stated)	0.3	0.8	35.1*	-0.1	2.8	-15.5	10.6
Cc1ccc2c(c1)nc1c3ccccc3nc(-c3ccccc3N)n21	·	·	·	-7.5	-2.9	·	·
COc1ccccc1C(=O)NC(=S)/C=C1/N(C)c2ccccc2C1(C)C	-0.5	-3.7	-13.8	14.5	-0.3	·	·
COc1ccc(S(=O)(=O)N(CC(=O)Nc2ccc(S(=O)(=O)N3CCOCC3)cc2)Cc2ccc(F)cc2)cc1	-0.1	0.6	24.2*	-18.0	-0.4	28.3*	20.8
CCOC(=O)CNS(=O)(=O)c1cc(-c2nnc(Nc3ccc4c(c3)OCO4)c3ccccc23)ccc1C	0.0	0.9	35.9*	-12.5	-3.7	46.9*	78.3*
CN(c1ccccc1)S(=O)(=O)c1ccc(C(=O)NCCc2ccc(F)cc2)cc1	·	·	26.5*	-5.3	-0.8	22.6	18.3
C=CCn1c(C)c(/C=C/c2cc[n+](C)cc2)c2ccccc21	·	·	-0.5	-67.7	36.3	·	·
Cc1cc(C)c2nc(NC(=O)c3ccc([N+](=O)[O-])o3)sc2c1	·	·	-17.0	5.6	0.1	·	·
Cc1cnc(NC(=O)CC(C)c2ccccc2)s1 (configuration not stated)	·	·	13.5	-27.6	2.3	·	·
O=C(c1csc2c1CCCC2)N1CCN(c2ccccc2)CC1	0.4	1.8	34.6*	-34.8	0.2	23.5	12.4
Cc1ccc2oc(=O)n(CC(=O)c3ccc(F)cc3)c2c1	-0.5	-1.8	24.6*	1.1	-1.8	-1.2	12.4
COc1ccccc1C(C(=O)NC1CCCC1)N(C(=O)c1csnn1)C1CC1 (configuration not stated)	·	·	-13.4	4.8	-0.7	·	·
O=C(NC(=S)N1CCN(c2ccc(O)cc2)CC1)c1cccs1	4.7	0.7	6.0	-2.0	-1.2	·	·
C=CCc1cccc(/C=N/NC(=O)c2ccccc2Br)c1O	0.1	-1.0	0.8	-9.4	-1.0	·	·
O=C(CSc1nc2ccccc2c(=O)n1CCCN1CCOCC1)Nc1ccc(F)c(Cl)c1	·	·	·	-4.6	0.0	·	·
COc1cc(OC)c(N2CC(C(=O)NCCC3=CCCCC3)CC2=O)cc1Cl (configuration not stated)	·	·	·	-3.1	2.3	·	·
CC1(c2ccc(OC(F)F)cc2)NC(=O)N(CC(=O)Nc2ccc(Cl)cc2F)C1=O (configuration not stated)	·	·	55.4*	-48.2	34.3	66.9*	63.7*
Cc1nn(Cc2ccc(C(=O)Nc3ccccc3F)cc2)c(C)c1Cl	-0.5	-1.5	32.3*	-5.4	-1.0	9.8	31.4*
SMILES	TRPML3 agonist	TRPN1 ag	GPR7 antag	CRFBP-R2 block	CRFR2-BP ag	GPR7 antag conf	MCHR1 antag
Cc1c(NC(=O)Nc2cccs2)cccc1[N+](=O)[O-]	5.8	5.4	35.6*	16.6	-0.1	-9.2	35.8*
O=C(Nc1ccc(Cl)cc1)Nc1csc([N+](=O)[O-])c1	15.4*	21.7*	23.5*	30.6	34.5	57.2*	66.7*
CC1(c2ccc(OC(F)F)cc2)NC(=O)N(CC(=O)NCCC2=CCCCC2)C1=O (configuration not stated)	·	·	·	-14.4	7.1	·	·
CN1/C(=C\C(=S)NC(=O)c2ccccc2Cl)C(C)(C)c2ccccc21	0.3	-1.1	38.2*	1.7	3.0	10.9	43.3*
CCC(NC(=O)c1cc(COc2cncc(Cl)c2)on1)c1ccncc1 (configuration not stated)	·	·	8.9	4.0	0.6	·	·
C[C@H](CO)N1C[C@H](C)[C@@H](CN(C)Cc2ccccc2F)Oc2ncc(Br)cc2C1=O	·	·	·	-0.5	0.6	·	·
COc1ccc(CCNC(=O)Oc2ccccc2)cc1OC	·	·	-16.7	9.1	-0.3	·	·
COc1ccc(S(=O)(=O)Nc2ccc(F)cc2)cc1N(C)S(=O)(=O)c1ccc(Cl)cc1	-0.7	-2.2	20.4	-10.2	1.3	·	·
O=C(NCCCN1CCOCC1)c1ccccc1N1C(=O)[C@@H]2Cc3c([nH]c4ccccc34)C(c3cccc(Cl)c3)N2C1=O (some centres not stated)	·	·	26.9*	-22.9	13.5	25.5*	34.7*
COc1ccc(C2(c3ccc(OC)cc3)NC(=O)N(CC(=O)Nc3ccc(OC(F)F)cc3)C2=O)cc1	·	·	4.1	-6.3	2.4	·	·
CCOc1ccc(N/C(=N/c2nc(C)cc(C)n2)NC(=O)CC)cc1	0.5	1.7	21.1*	32.9	-5.3	0.8	7.5
N#Cc1ccccc1OCC(=O)Nc1nnc(C2CC2)s1	·	·	·	1.9	-0.6	·	·
O=C(O)/C(=C\c1ccco1)NC(=O)c1ccco1	·	·	-7.1	7.6	-1.1	·	·
COc1ccc(C(=O)c2sc(Nc3cccc(OC)c3)c(C(=O)Nc3cccc(C)c3C)c2N)cc1	3.9	5.5	79.2*	-77.3	121.3*	23.0	77.0*
COc1ccc(C(C(=O)NC2CCCCC2)N(C(=O)Cc2c[nH]c3ccccc23)c2ccccc2C)cc1OC (configuration not stated)	0.3	-0.5	17.3	12.0	0.5	·	·
